Assay results collected from several papers.
Each line is one published result; the experiments were not run side by side.
Effect on: cell growth or viability

CC(=NNC(=O)c1cc(-c2ccccc2)n(-c2ccc(S(N)(=O)=O)cc2)n1)c1ccc(Br)cc1  IC50 (HT-29; fluorescence; 48 h): 37.2 µM
O=C(NO)c1ccc(NCc2cnc3ccccc3c2)cc1  IC50 (LLC-PK1; 48 h): 9.38 µM
O=c1c2cc(Cl)ccc2nc(-c2ccccc2)n1N=Cc1ccc(F)cc1  IC50 (LLC-PK1; MTT; 72 h): 86.7 µM
O=C(NO)c1ccc(N2CCN(Cc3c[nH]c4ccccc34)CC2)cc1  IC50 (LLC-PK1; 48 h): 13.3 µM
O=c1c2cc(Cl)ccc2nc(-c2ccccc2)n1N=Cc1ccccc1Cl  IC50 (LLC-PK1; MTT; 72 h): 351 µM
NS(=O)(=O)c1ccc(-n2nc(C(=O)NN3C(=O)CCC3=O)cc2-c2ccccc2)cc1  IC50 (HT-29; fluorescence; 48 h): 31.4 µM
CN1CCC(NC2CCc3[nH]c4c(C(N)=O)ccc(-c5ccccc5Cl)c4c3C2)CC1 (centres unmarked)  IC50 (SU-DHL-4; 96 h): 0.0223 µM
COc1cccc2c1C(=O)c1c(O)c3c(c(O)c1C2=O)C[C@@](O)(C(=O)CO)C[C@@H]3O[C@H]1C[C@H](N)[C@H](O)[C@H](C)O1  IC50 (LLC-PK1; 48 h): 2.34 µM
NS(=O)(=O)c1ccc(-n2nc(C(=O)NN3C(=O)c4ccccc4C3=O)cc2-c2ccccc2)cc1  IC50 (HT-29; fluorescence; 48 h): 48.3 µM
O=c1c2cc(Cl)ccc2nc(-c2ccccc2)n1N=Cc1ccccc1O  IC50 (LLC-PK1; MTT; 72 h): 75.7 µM
NS(=O)(=O)c1ccc(-n2nc(C(=O)NN=Cc3ccccc3O)cc2-c2ccccc2)cc1  IC50 (HT-29; fluorescence; 48 h): 20 µM
O=c1c2cc(Cl)ccc2nc(-c2ccccc2)n1N=Cc1ccc([N+](=O)[O-])cc1  IC50 (LLC-PK1; MTT; 72 h): 115 µM
CC(=O)OC[C@H]1O[C@@H]([S-])[C@H](OC(C)=O)[C@@H](OC(C)=O)[C@@H]1OC(C)=O.CCP(CC)CC.[Au+]  IC50 (IMR-90; MTT; 48 h): 5.27 µM
CC(=NNC(=O)c1cc(-c2ccccc2)n(-c2ccc(S(N)(=O)=O)cc2)n1)c1ccc(C)cc1  IC50 (HT-29; fluorescence; 48 h): 21.8 µM
CC(C)N=c1cc2n(-c3ccc(Cl)cc3)c3ccccc3nc-2cc1Nc1ccc(Cl)cc1  IC50 (Caco-2; MTT; 24 h): 23.3 µg/mL
COc1cc(C=NNC(=O)c2cc(-c3ccccc3)n(-c3ccc(S(N)(=O)=O)cc3)n2)cc(OC)c1OC  IC50 (HT-29; fluorescence; 48 h): 26.3 µM
O=c1c2cc(Cl)ccc2nc(-c2ccccc2)n1N=Cc1ccco1  IC50 (LLC-PK1; MTT; 72 h): 154 µM
COc1cccc(-c2cc(NCc3ccc4c(c3)OCO4)nc(N)n2)c1  IC50 (A2780; 72 h): 0.0901 µM
O=c1c2cc(Cl)ccc2nc(-c2ccccc2)n1N=Cc1cccc([N+](=O)[O-])c1  IC50 (LLC-PK1; MTT; 72 h): 149 µM
Nc1cccc2c1C(=O)N(C1CCC(=O)NC1=O)C2=O (centres unmarked)  IC50 (SU-DHL-4; CCK-8; 7 days): > 20 µM
